# Screening results (PubChem BioAssay)
# PPC-1+TRAIL kill: compounds killing PPC-1 cancer cells with TRAIL present, primary screen, TRAIL potentiator project, ATPLite luminescence, uHTS; 0.41% of 220,000 active; PPC-1 cells + TRAIL, ATPLite viability luminescence; cell killing (% activity), % at 4 µM or 5 µM;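 active = cell killing above 50% in the first pass at 4 µM, then a duplicate retest at 5 µM averaging 50% or more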;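 also: plate controls were cells with TRAIL plus DMSO for no effect and medium-only wells lacking cells for full effect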
# Hep lipid drop: inhibitors of hepatocyte lipid droplet formation, primary screen, imaging, high-throughput imaging, BODIPY stain | AID 1656, 2009 | 0.4% of 240,000 active | AML12 mouse hepatocytes, oleate lipid droplets | inhibition, % at 6.5 µM;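 active = lipid droplet intensity inhibited by at least 50%, with more than 500 cells counted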
#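 Assay system: AML12 hepatocytes (mouse) / Also added: 100 µM oleic acid challenge / Times: overnight treatment with compound plus oleate / Detection: high-content imaging of BODIPY-stained droplets and DAPI nuclei / Evaluation: % inhibition of lipid droplet signal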
# Platelet DG rel: inhibitors of platelet dense granule secretion, primary screen, cell-based, MLPCN, human platelets; human platelet-rich plasma, SFLLRN dense granule ATP release, luminescence; inhibition, %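 (compounds screened at 7.5 µM in platelet-rich plasma)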; 0.22% of 300,000 active; AID 1663, 2009;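 active = mean replicate score, as percent of positive control, at or above 50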
# STAT1 inh: STAT1 signaling inhibitors, primary screen, cell-based, HTS, luciferase reporter | NIH 3T3 STAT1-luciferase reporter, IFN-gamma, luminescence | inhibition, % at 5.5 µM | AID 920, 2007 | 0.35% of 200,000 active;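 active = inhibition above a set limit, the mean inhibition across all tested compounds plus 3 SD, cut at about 34% in these data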;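 also: 0% = IFN-gamma with DMSO and 100% = IFN-gamma with 300 µM nifuroxazide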
# STAT3 blocker: IL-6 driven STAT3 reporter inhibitors, primary screen, U3A cells, luciferase, luminescence, MLSCN library | IL-6 STAT3-luciferase reporter; host cell line lacks STAT1 | inhibition, % at 5.5 µM | 0.89% of 190,000 active;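 active = inhibition above the mean inhibition across all screened compounds plus 3 SD, cut at about 44% in these data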;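 also: 0% = DMSO only wells and 100% = 100 µM nifuroxazide control wells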
# TAG inh: inhibitors of triacylglycerol accumulation, primary screen, cell-based, uHTS, fluorescence, H9c2; inhibition, % at 12.5 µM; 0.66% of 230,000 active; H9c2 cells, Nile Red lipid (TAG) fluorescence; cells loaded with 200 µM oleic acid;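 active = pattern-corrected inhibition of lipid staining of at least 50% with the nuclear-stain viability signal not falling by more than 50%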;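 also: 0% = DMSO wells and 100% = triacsin C control wells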
# Lipid drop inh: hepatocyte lipid droplet accumulation inhibitors, confirmation, imaging, AML12 mouse hepatocytes, single concentration, high-content | shares compounds with Hep lipid drop | BODIPY lipid droplet imaging; droplets induced with 100 µM oleic acid | inhibition, % at 5.2 µM | 65% of 870 active;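 active = inhibition of lipid droplet metric at least 50%, with more than 300 cells in each of four replicates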;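 also: plate controls were DMSO with oleic acid for no effect and 5 µM Triacsin-C for full effect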
# AML12 cytotox: AML12 hepatocyte cytotoxicity, counter-screen for hepatic lipid droplet formation project, imaging, DAPI nuclear morphology imaging; AML12 mouse hepatocytes; stronger effect = higher value; cells fed 100 µM oleate overnight; shares compounds with Hep lipid drop; 3% of 870 active; z-score at 5 µM; AID 463200, 2010; in the data active = z-score above about 6.3;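 also: compound exposure lasted overnight at 37 °C before fixation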
# AML12 tox ATP: AML12 hepatocyte cytotoxicity, confirmation, cytotoxicity control for hepatic lipid droplet formation project, cell-based, single concentration. shares compounds with Hep lipid drop. cytotoxicity, % at 50 µM. 530 tested, under 10 active. AML12 mouse hepatocyte viability, ATP luminescence; cells loaded with 100 µM oleic acid;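 active = cytotoxicity above 50% in each of four replicates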;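 also: compound exposure lasted overnight at 37 °C before the ATP read; 0% = DMSO-treated cells and 100% = wells with no cells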
# The depositor's hits bear a star; . = no result shown. Hits are enriched below; roughly 1.5% of the tested compounds scored in any of these assays.
SMILES,PPC-1+TRAIL kill,Hep lipid drop,Platelet DG rel,STAT1 inh,STAT3 blocker,TAG inh,Lipid drop inh,AML12 cytotox,others
CCOc1cc2[nH]c(=O)n(CCCC(=O)N(C)Cc3ccccc3)c(=O)c2cc1OCC,9,70*,4,-5,-3,30,107*,-0.48,AML12 tox ATP=10
c1cc(-c2noc(-c3ccc4c(c3)OCO4)n2)ccn1,.,.,.,-18,18,.,.,.,
COc1cccc(-c2cnc(C(O)c3ccc(CN4CCCC4)cc3)[nH]2)c1 (stereo unspecified),.,.,.,.,.,7,.,.,
O=C(Nc1nc(-c2ccccc2)cs1)c1cccc([N+](=O)[O-])c1,11,.,-2,-17,17,.,.,.,
Cc1oc2c(cc(NS(=O)(=O)c3cccs3)c3ccccc32)c1C(=O)OC(C)C,2,68*,0,-1,-60,-9,89*,0.021,AML12 tox ATP=5
CC(=O)Nc1ccc(NC(=O)CCc2ccc(C)o2)cc1,.,-8,-18,.,.,.,.,.,
CC(=O)CSc1nc2ccc(Nc3nc(N4CCOCC4)nc(N4CCOCC4)n3)cc2s1,17,-12,-3,5,9,.,.,.,
CCN(Cc1ccccc1)C(=O)C1CCN(C(=O)Nc2ccccc2)CC1,.,77*,-7,.,.,37,104*,-1.7,AML12 tox ATP=8
CCCc1ccc(C(O)c2ncc(-c3ccccc3)[nH]2)cc1 (stereo unspecified),.,.,.,.,.,-11,.,.,
Cc1cccc(NC(=O)c2nc[nH]c2C(=O)NCC(=O)OC(C)(C)C)c1,0,52*,10,.,.,-6,8,0.56,
CCC(NC(=O)C(C)NC)C(=O)N1CCCC1C(=O)NC1CCCc2ccccc21 (stereo unspecified),.,.,.,.,.,28,.,.,
COc1ccc(NS(=O)(=O)c2ccc(NC(=S)NCC3CCCO3)cc2)cc1 (stereo unspecified),.,84*,-4,.,.,21,100*,-0.39,AML12 tox ATP=19
CCCNC(=O)C1(C)CCN1C(=O)Cc1ccc(C(C)C)cc1 (stereo unspecified),.,.,.,.,.,-8,.,.,
CCN(CC(=O)NCc1cccs1)C(=O)/C=C/c1ccc(F)cc1,.,.,.,.,.,1,.,.,
C=CC[C@H](CC(=O)N(CCO)Cc1ccccc1)C(=O)N[C@H](COC(=O)[C@@H](CC=C)Cc1ccc(F)cc1)Cc1c[nH]c2ccccc12,.,.,.,.,.,26,.,.,
O=C(N/N=C/c1ccc(Cl)c([N+](=O)[O-])c1)c1ccc2c(c1)OCCO2,.,.,.,.,.,3,.,.,
Cc1ccc(C(C(=O)NC(C)(C)C)N(Cc2ccco2)C(=O)CCC(=O)Nc2ccccn2)cc1 (stereo unspecified),.,50*,-4,.,.,.,44,0.56,
COc1ccc(C(C)=O)cc1CSc1nnc(Nc2ccc(C)cc2C)s1,15,90*,-5,2,-9,-2,8,-0.4,
COc1cc(Nc2ccn3nccc3n2)cc(OC)c1OC,.,.,.,.,.,5,.,.,
O=C1CC(/C=C/c2ccccc2)(C(=O)NC2CCCC2)N1c1ccc(S(=O)(=O)N2CCCC2)cc1 (stereo unspecified),9,90*,-4,1,22,.,84*,-0.81,
COCC1CCCCN1C(=O)c1cc(COc2ccc3ncccc3c2)on1 (stereo unspecified),.,-48,-5,.,.,.,.,.,
CCn1c(SCC(=O)NCc2ccco2)nc2ccccc2c1=O,-9,-7,-1,3,6,5,.,.,
COc1ccc(C2CC(c3cccs3)=NN2C(=O)c2ccc(Br)o2)cc1 (stereo unspecified),-1,83*,4,3,8,.,93*,0.47,AML12 tox ATP=-11
CC(=O)c1cccc(NC(=O)c2ccc(-c3c(C)noc3C)c3ccoc23)c1,.,.,.,.,.,17,.,.,
CN1C(=O)c2ccc(C(=O)Nc3ccccc3O)cc2C1=O,.,-6,1,.,.,11,.,.,
SMILES,PPC-1+TRAIL kill,Hep lipid drop,Platelet DG rel,STAT1 inh,STAT3 blocker,TAG inh,Lipid drop inh,AML12 cytotox,others
CC(=O)Nc1cccc(OCC(=O)NC(C)c2ccc3ccccc3c2)c1 (stereo unspecified),.,68*,-18,.,.,.,38,0.15,
C=C(C)[C@@H]1CC[C@]2(C(=O)O)CC[C@]3(C)C(CCC4[C@@]5(C)CC[C@H](O)C(C)(C)C5CC[C@]43C)C12 (stereo partly specified),.,58*,-7,.,.,.,20,0.66,
O=C(OCC(=O)c1c[nH]c2ccccc12)c1ccc(F)c(S(=O)(=O)N2CCOCC2)c1,.,.,.,.,.,2,.,.,
Cc1nc(NC(=O)c2ccc(OCC(C)C)cc2)sc1Cc1ccc2c(c1)OCO2,15,63*,13,-6,2,26,98*,-0.18,AML12 tox ATP=6
Cc1c(S(=O)(=O)c2ccccn2)c(N)n(Cc2ccccc2Cl)c1C,13,-4,13,.,.,0,.,.,
CCOc1ccc(C2=NNC(c3cccs3)=Nc3ccc(OC)cc32)cc1OCC,6,55*,5,9,14,33,71*,0.57,AML12 tox ATP=20
CC(C)C[C@H]1CNC(=O)C(=O)N1CC1CCN(CC2CCC(C(C)(C)C)CC2)CC1 (stereo partly specified),.,.,.,.,.,27,.,.,
O=C(Cn1nc(-c2cccc(Cl)c2)ccc1=O)Nc1ccc(C(=O)NC2CC2)cc1,31,52*,-2,0,2,14,87*,0.0057,AML12 tox ATP=13
COc1ccc(S(=O)(=O)N2CCCCCC2)cc1NC(=O)CCNC(=O)c1ccccc1Cl,.,.,.,.,.,11,.,.,
COc1ccc(NC(=O)c2sccc2C)cn1,7,60*,6,-23,23,15,1,-0.17,
O=C(NCC(F)(F)F)c1csc([C@@H]2O[C@H](CO)[C@H](O)[C@H](O)[C@H]2O)n1,.,.,.,.,.,5,.,.,
CCOC(=O)C(NC(C)=O)(OCc1ccccc1)C(F)(F)F (stereo unspecified),25,2,-17,-2,-4,-2,.,.,
COc1ccc(NC(=O)c2cc(-c3cc(F)ccc3OC(C)C)n[nH]2)cc1OC,.,.,.,.,.,9,.,.,
CN(C)CCNC(=O)c1cccc2nc3cccc(F)c3nc12,.,.,.,.,.,92,.,.,
CCC1(c2ccccc2)NC(=O)N(CC(=O)N(C)Cc2c(F)cccc2Cl)C1=O (stereo unspecified),.,81*,1,.,.,.,99*,0.2,AML12 tox ATP=14
O=C1/C(=C/c2ccccc2)CCCc2ccccc21,-9,13,5,-13,6,-5,.,.,
